Only a selection was taken, and hits are over-represented in it overall.
HSF1 activator: HSF-1 activators, primary screen, NIH3T3-HGL cells, MG132 stress, luminescence, single point. 300,000 tested, 1.7% active. activation, % at 9 µM. NIH3T3-HGL HSF-1 luciferase reporter, 8 h; 100% = twice DMSO control signal;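 active = mean replicate activation of at least 50% with a set share of replicates each reaching 50%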;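 note: 0% = median of the neutral control wells and 100% = twice that signal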
Hsp70 activator: Hsp70 transcriptional activators, primary screen, cell-based, HeLa, Hsp70 promoter luciferase, luminescence, 10 µM | HeLa Hsp70 promoter luciferase reporter; scaled: vehicle 0, proteasome-inhibitor control 100% | activation, % at 10 µM | 200,000 tested, 0.04% active | AID 1203, 2008;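 active = activation above the mean across all tested compounds plus 3 SD, cutoff set per campaign, cut at about 5.5% in these data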;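 note: 100% = MG132 at 30 µM as the positive control and 0% = DMSO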
HSF1 inh: HSF1 inhibitors in luciferase reporter cells, primary screen, cell-based, NIH3T3, luminescence; NIH3T3-HGL HSE-luciferase, MG132-induced, luminescence 8 h; stronger effect = lower value; activity change, negative = inhibition, % at 7.5 µM (by protocol); 300,000 tested, 0.77% active;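 active = more than half of replicate wells show activity change below -50%, luminescence cut by over half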;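 note: luciferase reports HSF-1 transcriptional activity via heat shock element; 0% = median of DMSO wells and -100% = zero luminescence signal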
L major viab: Leishmania major promastigote growth inhibition, primary screen | inhibition, % at 10 µM | Leishmania major promastigotes, resazurin fluorescence viability | 200,000 tested, 9% active; in the data active = inhibition above about 50%;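 note: promastigotes grown with compound for 44 hours at 28 °C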
T cruzi inh: inhibitors of intracellular T. cruzi growth, primary screen, luminescence, NIH3T3 host cells | T. cruzi beta-gal in NIH3T3, 90 h | inhibition, % (test concentration not listed) | 300,000 tested, 1.4% active | AID 1885, 2009;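 active = mean inhibition across valid replicates above about 55%, limit read from the data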;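 note: signal also drops with host cell toxicity which is not excluded here; 0% = plate median of DMSO wells and 100% = zero luminescence signal; higher percent means less beta-gal luminescence so fewer parasites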
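Read-out: Parasite load inhibition, % | Test system: Mouse NIH/3T3 fibroblasts infected with β-gal-expressing T. cruzi Tulahuen C4 | Amount: 5,000 cells/well | Medium: DMEM, 2% fetal bovine serum | Signal: GalScreen β-gal luminescence, detergent lysis, 60 min | Timing: 3 h attach, ≥90 h co-culture | Also added: Tulahuen C4 trypomastigotes, 5000/well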
* = called active by the depositor; / = no result given.

SMILES | HSF1 activator | Hsp70 activator | HSF1 inh | L major viab | T cruzi inh
O=C(NCC1CCCO1)c1cc(S(=O)(=O)Nc2ccc(Br)cc2)ccc1Cl (centres undefined) | 4 | 0 | 4 | -7 | 11
COc1cccc(CN2CCCC(CNC(=O)c3ccc(F)cc3)C2)c1OC (centres undefined) | 8 | 0 | -8 | -1 | 68*
OC1CCN(C(c2ccc3ncccc3c2)c2nnnn2C2CCCCC2)CC1 (centres undefined) | 2 | 0 | 6 | 5 | 3
CCOc1ccc2nc(N3CCC(C(=O)N4CCN(C5CCCCC5)CC4)CC3)sc2c1 | -6 | 0 | -4 | 95* | 7
O=C(NCCc1c[nH]c2ccccc12)C(=O)NCC(c1ccco1)N1CCN(c2ccccc2F)CC1 (centres undefined) | 17 | 0 | 2 | 76* | 20
O=C1CN(C(=O)c2ccc(F)cc2)c2ccccc2N1 | -9 | / | -1 | / | -11
CC(OC(=O)C1=Cc2ccccc2OC1)C(=O)NC1CCCC1 (centres undefined) | -11 | 0 | -2 | -2 | 13
CCOc1ccccc1N1CCN(C(=O)c2c(-c3ccccc3Cl)noc2C)CC1 | 1 | 0 | -5 | 71* | 2
Cc1ccc2nc(SCC(=O)NCc3ccc(F)cc3)nc(=O)n2c1 | -8 | / | -1 | / | 5
OC(COCc1ccc2c(c1)OCO2)CN1CCCCC1 (centres undefined) | -5 | 0 | -12 | -7 | -9
COc1cccc(N2CCN(C(c3ccccn3)c3nnnn3C(C)(C)C)CC2)c1 (centres undefined) | 13 | 0 | -1 | -4 | 12
COc1ccc(NC(=O)CSc2nc3ccccc3c(=O)n2CCCN2CCCCC2)c(OC)c1 | 7 | 0 | 3 | 100* | 22
CCC1Nc2ncnc(N3CCN(c4ccccc4)CC3)c2N(Cc2ccc(Br)cc2)C1=O (centres undefined) | 4 | / | -1 | / | 58*
CC(C)=C1C2CCC1C1C(=O)N(c3nccs3)C(=O)C21 (centres undefined) | -14 | 0 | -4 | -4 | -11
CCOC(=O)c1cc(CC)sc1NC(=O)CN1CCN(C(=O)c2ccco2)CC1 | -24 | / | -5 | / | 35
CCN(CC)S(=O)(=O)c1cccc(C(=O)Nc2cc3oc4ccccc4c3cc2OC)c1 | 13 | 0 | 0 | 80* | 30
CCC(CC)COC(=O)C1=C(C)NC(=O)NC1c1ccc2c(c1)OCO2 (centres undefined) | 19 | / | 9 | / | 11
CCCCC(=O)NC(c1ccc([N+](=O)[O-])cc1)c1c(O)ccc2ccccc12 (centres undefined) | 3 | 0 | 0 | 100* | 2
O=C(CNS(=O)(=O)c1ccc(Br)s1)NCC1COc2ccccc2O1 (centres undefined) | 5 | 0 | 0 | 59* | -9
CCOC(=O)C1CCN(CCC(=O)Nc2ccc(Cl)cc2)CC1 | 4 | 0 | 1 | 91* | 6
c1ccc(Cn2nnnc2C(c2cccnc2)N2CCN(c3ccccc3)CC2)cc1 (centres undefined) | 12 | 0 | -5 | 99* | 81*
CC(=O)Nc1cccc(NC(=O)Cc2cccs2)c1 | 3 | / | 1 | / | -10
CCn1c2ccccc2c2cc(NC(=O)CSc3nnc(-c4cccc(C)c4)o3)ccc21 | 11 | 0 | 9 | 92* | -3
Cc1ccccc1CSc1ccc(-c2ccc3c(c2)OCO3)nn1 | 42 | 0 | 26 | 37 | 27
Cc1cc(C)c2nc(N3CCC(C(=O)NCC4CCCO4)CC3)sc2c1 (centres undefined) | 3 | / | 6 | / | -4
CCCCNC(=O)/C(=C\c1ccc([N+](=O)[O-])o1)NC(=O)c1ccccc1 | -1 | 0 | -1 | 67* | 63*
c1ccc(COc2cccc(CN3CCN(c4ccccn4)CC3)c2)cc1 | -63 | 0 | -55* | 79* | 14
C=CCOc1ccc(/C=C/C(=O)OCC(=O)NCC2CCCCC2)cc1 | -76 | / | -68* | / | -3
O=C(C1CCCC1)N1CCN(S(=O)(=O)c2cccc(Cl)c2Cl)CC1 | -20 | / | 0 | / | 1
CCOC(=O)N1CCN(S(=O)(=O)N2CCCC(C(=O)NCc3ccccc3Cl)C2)CC1 (centres undefined) | -64 | / | -53* | / | -6

Compound activity deposited in PubChem BioAssay by several laboratories.
